Data: publication PMC6281781 (Structure (London, England : 1993), 2018)

Key:
[1] = tested on: PACSIN3 SH3 domain; assay: NMR 1H,15N-HSQC chemical shift titration with PACSIN3 SH3 domain; format: binding, chicken; conditions: for affinity for PACSIN3 SH3 domain relative to wildtype (in words): mutations in the TRPV4-PRR, interaction not fully abolished, Fig. S6, Table S1
Summary of the method: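 Chicken PACSIN3 SH3 domain (N-terminal His6) was 15N-labelled in E. coli minimal medium and purified by NiNTA then Superdex75 SEC. It was held at 250 μM in 10 mM Tris pH7, 100 mM NaCl and titrated from concentrated stocks with peptide (wildtype, AAWAA, P128A or P128A/P129L) and/or lipid, with the second ligand added sequentially. HSQC shifts were fitted for KD.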

[2] = target: chicken PACSIN3 SH3 domain (chicken); assay: NMR titration
[3] = target: chicken PACSIN1 SH3 domain (chicken); assay: NMR titration

Kd [2] [µM]	Compound	affinity for PACSIN3 SH3 domain relative to wildtype (in words) [1]	further results
	CCCCCCCC(=O)OC[C@H](COP(=O)(O)O[C@@H]1[C@H](O)[C@H](O)[C@@H](OP(=O)(O)O)[C@H](OP(=O)(O)O)[C@H]1O)OC(=O)CCCCCCC [PIP2, diC8-PI(4,5)P2, reference compound]		interaction with PACSIN3 SH3 domain (in words) ([1]; PIP2 added to isolated 15N-PACSIN3 SH3, no chemical shift changes in 1H,15N-HSQC): does not interact
	P128A/P129L: TRPV4 N-terminal peptide with double mutation P128A/P129L in the PRR (ENKRWRRRVVEKPVAGTKGPAPNALPILKV; left off: His6-SUMO, N-terminal, cleaved)	weakened	
	P128A: TRPV4 N-terminal peptide with single P128A mutation in the PRR (ENKRWRRRVVEKPVAGTKGPAPNAPPILKV; left off: His6-SUMO, N-terminal, cleaved)	weakened	
74.2	chicken TRPV4 PIP2 binding domain plus proline rich region peptide (PBD-PRR, residues 105-134) (from UniProt A0A1D5PXA5 105-134)		
68.6	chicken TRPV4 proline rich region peptide (PRR, residues 121-134), native sequence (from UniProt A0A1D5PXA5 121-134)		Kd [3]: 51.6 µM
